This passage reports folding enthalpy and Tm results from the array DNA melting data of Ke et al. (doi:10.1101/2024.01.08.574731).

Data set [1] is described as follows: folding enthalpy; higher = less favourable; fluorescence melt of hairpins on a sequencing array, two-state fit. The note with it: sodium 0.088 M. A digest of the protocol: (§1)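 Cy3 fluorescence of library hairpins on a sequenced MiSeq flow cell, with annealed Cy3 and quencher oligos, was imaged in 50 mM Na-HEPES pH 8.0, 25 mM NaCl in 2.5 °C steps up to 60 °C. Signals were normalised to pre-quench Cy3 and to control variants. Melting temperature and folding enthalpy came from bootstrapped two-state fits, inverse-variance combined over four replicates. Fitted temperatures were raised by 9.35 °C to match UV melts.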

A short description of data set [2]: melting temperature; fluorescence melt of hairpins on a sequencing array, two-state fit, raised by 9.35 °C to match UV melts. The settings on record: sodium 0.088 M. In a few lines: as §1

For GCTGAGGGAAACCTTAGC (((.(((....))).))), the folding enthalpy in data set [1] was -33.7 kcal/mol. Moreover, the Tm in data set [2] stood at 47.1 °C.

For the sequence GCTGCACGAAAGTGAAGC (((.(((....))).))), the folding enthalpy in data set [1] was -36 kcal/mol. In addition, the Tm in data set [2] worked out at 60.5 °C.

Regarding GCTGCAGCGAAAGCTAGC (((..(((....)))))), the folding enthalpy in data set [1] is -11.9 kcal/mol. In data set [2], the Tm was found to be 48.7 °C.

With GCTGCAGGAAACCACAGC ((((..(....)..)))), in data set [1], the folding enthalpy was -24.9 kcal/mol. Further, in data set [2], the Tm is 37 °C.

As for GCTGCAGGAAACTGCAAC (.(((((....))))).), the folding enthalpy in data set [1] is -13.5 kcal/mol. Besides, the Tm in data set [2] stood at 40.9 °C.

On to GCTGCCGAAAGGCAAGC ((((((....))).))), for which, in data set [1], the folding enthalpy is -19.2 kcal/mol. For the same sequence, the Tm in data set [2] turned out to be 66.7 °C.

In the case of GCTGCCGAAAGGCACAGC ((((((....)))..))), in data set [1], the folding enthalpy was -13.4 kcal/mol. Also, the Tm in data set [2] worked out at 48.2 °C.

Turning to GCTGCCGAAAGGCAGAGC ((((((....)))..))), the folding enthalpy in data set [1] was -10 kcal/mol. Moreover, the Tm in data set [2] was 67.1 °C.

Regarding GCTGCCGAAAGGCGAAGC ((((((....)))..))), the folding enthalpy in data set [1] was -15.5 kcal/mol. Further, in data set [2], the Tm was 49 °C.

GCTGCCGAAAGGCGTAGC ((((((....)))..))): the folding enthalpy in data set [1] is -17.2 kcal/mol. In addition, the Tm in data set [2] came out at 50.5 °C.

Take GCTGCCTCGAAAGAGAGC (((..(((....)))))): the folding enthalpy in data set [1] is -14 kcal/mol. The Tm in data set [2] was 42.3 °C.

Regarding GCTGCGCGAAAGCCCGGC ((.(.((....)).).)), the folding enthalpy in data set [1] was -17.5 kcal/mol. Moreover, the Tm in data set [2] is 44.1 °C.

Regarding GCTGCGCGAAAGCCCTGC ((.(.((....)).).)), the folding enthalpy in data set [1] is -17.3 kcal/mol. Also, the Tm in data set [2] was found to be 38.5 °C.

On to GCTGCGCGAAAGCTCGGC ((.(.((....)).).)), for which the folding enthalpy in data set [1] was -22.4 kcal/mol. In addition, the Tm in data set [2] turned out to be 48.3 °C.

Turning to GCTGCGCGAAAGCTTAGC (((..((....))..))), the folding enthalpy in data set [1] is -20.5 kcal/mol. Besides, the Tm in data set [2] came to 39.6 °C.

Consider GCTGCGGGAAACTGCGGC ((.((.(....).)).)), for which, in data set [1], the folding enthalpy is -47.5 kcal/mol. For the same sequence, the Tm in data set [2] was found to be 51.8 °C.

GCTGCTCGAAAGAGGAGC (((.(((....))).))): in data set [1], the folding enthalpy is -38.9 kcal/mol. In data set [2], the Tm is 59.6 °C.

Take GCTGCTCGAAAGAGTAGC (((.(((....))).))): the folding enthalpy in data set [1] was -38.9 kcal/mol. In addition, the Tm in data set [2] is 62.1 °C.

On to GCTGCTGGAAACAGCAAC (.(((((....))))).), for which the folding enthalpy in data set [1] was -12.1 kcal/mol. Also, in data set [2], the Tm worked out at 44.3 °C.

On to GCTGGACCGAAAGGTAGC (((..(((....)))))), for which, in data set [1], the folding enthalpy was -18.5 kcal/mol. In data set [2], the Tm stood at 39.5 °C.

GCTGGACGAAAGTCAAGC (((.(((....))).))): the folding enthalpy in data set [1] was -38.3 kcal/mol. The Tm in data set [2] was found to be 58.7 °C.

For GCTGGAGGAAACTCCAAC (.(((((....))))).), in data set [1], the folding enthalpy is -15.6 kcal/mol. Also, in data set [2], the Tm was determined as 38 °C.

For the sequence GCTGGCGAAAGCCTCAGC ((((((....)))..))), the folding enthalpy in data set [1] is -14.7 kcal/mol. In addition, the Tm in data set [2] is 46.6 °C.

GCTGGCGGAAACACCAGC (((((.(....).))))): the folding enthalpy in data set [1] was -40.8 kcal/mol. In addition, the Tm in data set [2] is 53.5 °C.

Consider GCTGGCGGAAACGCCAAC (.(((((....))))).), for which the folding enthalpy in data set [1] is -11.2 kcal/mol. In data set [2], the Tm stood at 43.7 °C.

GCTGGCGGAAACGCTGGC ((..(((....)))..)): the folding enthalpy in data set [1] was -32.7 kcal/mol. The Tm in data set [2] is 53.7 °C.

GCTGGCTCGAAAGAGAGC (((..(((....)))))): the folding enthalpy in data set [1] is -11.1 kcal/mol. In addition, the Tm in data set [2] turned out to be 36.9 °C.

As to GCTGGGCGAAAGCACGGC ((.(.((....)).).)), in data set [1], the folding enthalpy was -21.2 kcal/mol. Further, the Tm in data set [2] turned out to be 69.1 °C.

Turning to GCTGGGCGAAAGCATAGC (((..((....))..))), the folding enthalpy in data set [1] was -22.9 kcal/mol. The Tm in data set [2] came to 54.2 °C.

Turning to GCTGGGCGAAAGCCATGC ((..(((....)))..)), the folding enthalpy in data set [1] was -19.2 kcal/mol. For the same sequence, the Tm in data set [2] was found to be 55.1 °C.

For the sequence GCTGGGCGAAAGCCGAGC (((.(((....))).))), the folding enthalpy in data set [1] was -38.5 kcal/mol. Also, the Tm in data set [2] came out at 58.6 °C.

Take GCTGGGCGAAAGCCGTGC ((..(((....)))..)): the folding enthalpy in data set [1] is -18.2 kcal/mol. In addition, in data set [2], the Tm is 47.6 °C.

As for GCTGGGCGAAAGCGCGGC ((.(.((....)).).)), in data set [1], the folding enthalpy was -33.2 kcal/mol. The Tm in data set [2] came to 64.1 °C.

Turning to GCTGGGCGAAAGCTAAGC (((..((....))..))), the folding enthalpy in data set [1] was -22.1 kcal/mol. Besides, in data set [2], the Tm is 53.9 °C.

With GCTGGGGGAAACCCTGGC ((..(((....)))..)), in data set [1], the folding enthalpy is -23.4 kcal/mol. Besides, the Tm in data set [2] turned out to be 49.1 °C.

In the case of GCTGGTGAAAACCAGC ((((((....)))))), in data set [1], the folding enthalpy was -22.6 kcal/mol. In data set [2], the Tm amounted to 69.1 °C.

With GCTGGTGCGAAAGCAAGC (((..(((....)))))), the folding enthalpy in data set [1] was -14.5 kcal/mol. Besides, the Tm in data set [2] is 43 °C.
